Measured values from ChEMBL document CHEMBL3526063, “Metabolism and pharmacokinetics of JM6 in mice: JM6 is not a prodrug for Ro-61-8048” (Drug Metab Dispos, 2012).

How the values were obtained:
[1] = Apparent permeability from apical to basolateral side in MDCK2 cells at 10 uM after 1 hr by LC-MS/MS analysis; type: ADME, cell-based, Canis lupus familiaris, MDCK-II; settings: dog
How it was run: (§1)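 MDCKII wild-type or MDR1 monolayers were grown 3 days on Transwells after seeding at 2×10^5 cells/well. Compound at 10 µM in HBSS with 25 mM HEPES, pH 7.4, was added apically or basolaterally in duplicate, with Lucifer Yellow as an integrity marker (wells above 100 nm/s rejected).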

[2] = Metabolic stability in mouse plasma assessed as half life at 5 uM after 10 to 1440 mins by LC-MS/MS analysis; type: ADME, cell-free
[3] = Metabolic stability in rat plasma assessed as half life at 5 uM after 10 to 1440 mins by LC-MS/MS analysis; type: ADME, cell-free
Mus musculus [4] = assay: Dose normalised AUC in C57BL/6N mouse treated with JM6 (containing <0.4% Ro-61-8048) at 9.5 mg/kg, po and Ro-61-8048 at 0.05 mg/kg, po drugs administered via gavage by LC-MS/MS analysis; type: ADME, organism-based; settings: in vivo, in the assay text read “0.5 mg/kg” for “0.05 mg/kg”
How it was run: (§2)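 Male C57BL/6N mice were dosed by oral gavage at 10 mL/kg with a fine suspension in 10% hydroxypropyl-β-cyclodextrin in 50 mM phosphate buffer, pH 7. Plasma was taken at non-serial time points (n=3 per time point), extracted with 0.1% formic acid in acetonitrile containing diclofenac as internal standard, and quantified by UPLC-MS/MS. Composite non-compartmental parameters came from mean concentrations; AUClast by linear trapezoid, kel from at least three terminal points.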

[5] = Metabolic stability in human liver microsomes assessed as half life at 5 uM after 5 to 40 mins by LC-MS/MS analysis; type: ADME
Mus musculus [6] = assay: Dose normalised AUC in C57BL/6N mouse treated with JM6 (containing <0.4% Ro-61-8048) at 50 mg/kg, po and Ro-61-8048 at 0.05 mg/kg, po drugs administered via gavage by LC-MS/MS analysis; type: ADME, organism-based; settings: in vivo; how it was run: as §2
[7] = Half life in C57BL/6N mouse treated with JM6 (containing <0.4% Ro-61-8048) at 9.5 mg/kg, po and Ro-61-8048 at 0.05 mg/kg, po drugs administered via gavage by LC-MS/MS analysis; type: ADME, organism-based; settings: in vivo, in the assay text read “0.5 mg/kg” for “0.05 mg/kg”; how it was run: as §2
Mus musculus [8] = assay: Dose normalised Cmax in C57BL/6N mouse treated with JM6 (containing <0.4% Ro-61-8048) at 9 mg/kg, po and Ro-61-8048 at 1 mg/kg, po drugs administered via gavage by LC-MS/MS analysis; type: ADME, organism-based; settings: in vivo; how it was run: as §2
[9] = AUClast in C57BL/6N mouse treated with JM6 (containing <0.4% Ro-61-8048) at 50 mg/kg, po and Ro-61-8048 at 0.05 mg/kg, po drugs administered via gavage by LC-MS/MS analysis; type: ADME, organism-based; set-up: dose 50 mg/kg, time 0 - last, route oral; settings: plasma; how it was run: as §2
MDR1 = assay: Apparent permeability from basolateral to apical side in MDCK2-MDR1 cells at 10 uM after 1 hr by LC-MS/MS analysis; type: ADME, cell-based, Canis lupus familiaris, MDCK-II; settings: dog, MDCK-MDR1; how it was run: as §1
[10] = Metabolic stability in human plasma assessed as half life at 5 uM after 10 to 1440 mins by LC-MS/MS analysis; type: ADME, cell-free
[11] = Cmax in C57BL/6N mouse treated with JM6 (containing <0.4% Ro-61-8048) at 10 mg/kg, po and Ro-61-8048 at 0.05 mg/kg, po drugs administered via gavage by LC-MS/MS analysis; type: ADME, organism-based; set-up: dose 10 mg/kg, route oral; settings: in vivo; how it was run: as §2
[12] = Half life in C57BL/6N mouse treated with JM6 (containing <0.4% Ro-61-8048) at 10 mg/kg, po and Ro-61-8048 at 0.05 mg/kg, po drugs administered via gavage by LC-MS/MS analysis; type: ADME, organism-based; settings: in vivo; how it was run: as §2
[13] = target: Kynurenine 3-monooxygenase (Homo sapiens, UniProt O15229); assay: Inhibition of human KMO assessed as 3-hydroxykynurenine formation preincubated for 5 mins using 100 uM kynurenine as substrate by LC-MS/MS analysis
How it was run: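 Liver mitochondrial KMO preparation (mouse C57 BL/6J, rat Wistar, human) at 0.3 mg protein/mL in 100 mM potassium phosphate pH 7.4 with 200 µM NADPH, 0.4 U/mL G6PDH, 3 mM glucose 6-phosphate. Compound pre-incubated 5 min at 25°C, then 100 µM kynurenine added; 40 min (rodent) or 60 min (human). Stopped with TCA; 3-hydroxykynurenine by LC-MS/MS. IC50 from 8-point 3-fold dilutions (top 3 or 30 µM), triplicates, n≥2 runs.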

[14] = Half life in C57BL/6N mouse treated with JM6 (containing <0.4% Ro-61-8048) at 25 mg/kg, po and Ro-61-8048 at 0.05 mg/kg, po drugs administered via gavage by LC-MS/MS analysis; type: ADME, organism-based; settings: in vivo; how it was run: as §2
[15] = Tmax in C57BL/6N mouse treated with JM6 (containing <0.4% Ro-61-8048) at 9 mg/kg, po and Ro-61-8048 at 1 mg/kg, po drugs administered via gavage by LC-MS/MS analysis; type: ADME, organism-based; settings: in vivo
How it was run: (§3)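 Male C57BL/6N mice dosed by oral gavage (10 mL/kg) as fine suspensions in 10% hydroxypropyl-β-cyclodextrin in 50 mM phosphate buffer pH 7; dose formulations verified by LC-MS/MS. Plasma analysed by LC-MS/MS; composite non-compartmental parameters from mean concentrations (n=3 per time point), C0 set to zero. %F = dose-normalised po AUCinf over dose-normalised iv AUCinf, only within linear range.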

Mus musculus [16] = assay: Dose normalised Cmax in C57BL/6N mouse treated with JM6 (containing <0.4% Ro-61-8048) at 10 mg/kg, po and Ro-61-8048 at 0.05 mg/kg, po drugs administered via gavage by LC-MS/MS analysis; type: ADME, organism-based; settings: in vivo; how it was run: as §2
[17] = Tmax in C57BL/6N mouse treated with JM6 (containing <0.4% Ro-61-8048) at 25 mg/kg, po and Ro-61-8048 at 0.05 mg/kg, po drugs administered via gavage by LC-MS/MS analysis; type: ADME, organism-based; settings: in vivo; how it was run: as §3
Mus musculus [18] = assay: Dose normalised AUC in C57BL/6N mouse treated with JM6 (containing <0.4% Ro-61-8048) at 25 mg/kg, po and Ro-61-8048 at 0.05 mg/kg, po drugs administered via gavage by LC-MS/MS analysis; type: ADME, organism-based; settings: in vivo; how it was run: as §2
[19] = AUC(infinity) in C57BL/6N mouse treated with JM6 (containing <0.4% Ro-61-8048) at 10 mg/kg, po and Ro-61-8048 at 0.05 mg/kg, po drugs administered via gavage by LC-MS/MS analysis; type: ADME, organism-based; set-up: dose 10 mg/kg, route oral, time infinity; settings: plasma; how it was run: as §2
Mus musculus [20] = assay: Dose normalised Cmax in C57BL/6N mouse treated with JM6 (containing <0.4% Ro-61-8048) at 50 mg/kg, po and Ro-61-8048 at 0.05 mg/kg, po drugs administered via gavage by LC-MS/MS analysis; type: ADME, organism-based; settings: in vivo; how it was run: as §2
[21] = AUClast in C57BL/6N mouse treated with JM6 (containing <0.4% Ro-61-8048) at 10 mg/kg, po and Ro-61-8048 at 0.05 mg/kg, po drugs administered via gavage by LC-MS/MS analysis; type: ADME, organism-based; set-up: dose 10 mg/kg, time 0 - last, route oral; settings: plasma; how it was run: as §2

Chain of Kynurenine 3-monooxygenase (O15229 whole entry): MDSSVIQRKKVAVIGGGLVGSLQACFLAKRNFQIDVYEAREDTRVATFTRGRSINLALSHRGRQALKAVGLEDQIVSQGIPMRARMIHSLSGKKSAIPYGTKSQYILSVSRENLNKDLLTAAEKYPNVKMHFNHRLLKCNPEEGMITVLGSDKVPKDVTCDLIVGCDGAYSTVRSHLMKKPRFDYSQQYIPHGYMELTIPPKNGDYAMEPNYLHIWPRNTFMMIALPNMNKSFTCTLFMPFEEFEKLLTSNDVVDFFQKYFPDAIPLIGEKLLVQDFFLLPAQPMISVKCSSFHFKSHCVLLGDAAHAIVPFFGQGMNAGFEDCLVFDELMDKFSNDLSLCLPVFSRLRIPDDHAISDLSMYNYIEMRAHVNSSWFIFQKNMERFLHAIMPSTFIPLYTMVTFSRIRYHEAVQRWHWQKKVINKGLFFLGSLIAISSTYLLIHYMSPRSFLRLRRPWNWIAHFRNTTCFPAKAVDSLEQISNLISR

## COc1ccc(S(=O)(=O)Nc2nc(-c3cccc([N+](=O)[O-])c3)cs2)cc1OC
[1]; MDCK
  Papp A→B at 1 h, 10 µM: 17 ×10⁻⁶ cm/s
[2]
  half-life at 5 µM: > 24 h
[3]
  half-life at 5 µM: > 24 h
Mus musculus [4]
  AUC/dose: 110000 nM·kg·h/mg
[5]
  half-life at 5 µM: 0.2 h
Mus musculus [6]
  AUC/dose: 160000 nM·kg·h/mg
[7]
  half-life: 6.9 h
Mus musculus [8]
  Cmax/dose: 21000 nM
[9]
  AUC(0-t): 7.9 µM·h
MDR1
  Papp B→A at 1 h, 10 µM: 33 ×10⁻⁶ cm/s
[10]
  half-life at 5 µM: > 24 h
[11]
  Cmax: 530 nM
[12]
  half-life: 5.8 h
[13]
  IC50: 0.17 µM
[14]
  half-life: 5.2 h
[15]
  Tmax: 0.5 h
Mus musculus [16]
  Cmax/dose: 11000 nM
[17]
  Tmax: 2 h
Mus musculus [18]
  AUC/dose: 180000 nM·kg·h/mg
[19]
  AUC(0-inf): 5.2 µM·h
Mus musculus [20]
  Cmax/dose: 160000 nM
[21]
  AUC(0-t): 4.9 µM·h

## COc1ccc(S(=O)(=O)Nc2nc(-c3cccc([N+](=O)[O-])c3)c(CN3CCCCC3)s2)cc1OC
[1]; mdck-ii, 1 h, 10 µM
  Papp: 4.7 ×10⁻⁶ cm/s
[2]
  half-life at 5 µM: > 24 h
[3]
  half-life at 5 µM: > 24 h
Mus musculus [4]
  AUC/dose: 160 nM·kg·h/mg
[5]
  half-life at 5 µM: > 1.62 h
Mus musculus [6]
  AUC/dose: 190 nM·kg·h/mg
[7]
  half-life: 0.9 h
Mus musculus [8]
  Cmax/dose: 110 nM
[9]
  AUC(0-t): 9.6 µM·h
MDR1
  Papp B→A at 1 h, 10 µM: 43 ×10⁻⁶ cm/s
[10]
  half-life at 5 µM: > 24 h
[11]
  Cmax: 1900 nM
[12]
  half-life: 0.7 h
[13]
  IC50: 11 µM
[14]
  half-life: 0.7 h
[15]
  Tmax: 0.5 h
Mus musculus [16]
  Cmax/dose: 190 nM
[17]
  Tmax: 0.5 h
Mus musculus [18]
  AUC/dose: 190 nM·kg·h/mg
[19]
  AUC(0-inf): 1.3 µM·h
Mus musculus [20]
  Cmax/dose: 190 nM
[21]
  AUC(0-t): 1.3 µM·h
